Most compounds without a hit are left out; they make up all but 2.3% or so of the library.
CSN deneddyl inh: CSN deneddylation inhibition. Purified CSN, SCF-Nedd8-OG deneddylation, fluorescence polarization. inhibition, % at 12.5 µM. 0.38% of 360,000 active. AID 651999;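 active means pattern-corrected inhibition above about 35%, with an unprinted fluorescence ratio check between 0.5 and 1.5, limit read from the data, passing the limit was not always enough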
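Assay system: Purified human Csn5 enzyme expressed in HEK293T cells | Amount: Enzyme 0.24 nM | Measured by: Fluorescence polarization readout | Medium: Tris/NaCl/DTT buffer, pH 7.5 | Compound dosing: One concentration, 12.5 µM, 0.25% DMSO | Times: 90 min incubation of compound, enzyme and substrate at room temperature | Control set: no-enzyme wells high, enzyme-with-substrate wells low | Read-out: % inhibition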
HNF4A DNA FP: change in binding of human HNF4 alpha to DNA. HNF4a-FITC DNA binding, fluorescence polarization, 1 h. activity change, % at 10 µM. 0.3% of 360,000 active; in the data active means activity change above about 30%, passing the limit was not always enough
Rpn11 inh: blocks the human proteasome subunit Rpn11; O00487; human 26S proteasome, Ub4-pepOG fluorescence polarization; 20S core pre-blocked with epoxomicin; calls only at 20 µM; 0.59% of 360,000 active; AID 588493;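 active means inhibition at 20 µM, scaled to each plate's controls, above about 33%, limit read from the data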
CRFBP-R2 agonist: CRF-BP/CRF-R2 complex agonism. HEK293 CRF-R2/CRF-BP, calcium dye fluorescence (FLIPR); percent of saturating CRF peptide response. activation, % at 13.2 µM. 0.46% of 350,000 active. AID 588473;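 active means activation of at least 50%, plus an integration ratio under a set limit after plate pattern correction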
TPT1 inhibitor: C. albicans TPT1 enzyme inhibition; recombinant caTPT1, FP RNA substrate dephosphorylation; 0.81% of 300,000 active; inhibition, % at 5 µM;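 active means inhibition above the mean of all tested compounds plus 3 SD, set per screening campaign, cut at about 24% in these data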
CRFBP-R2 block: CRF-BP/CRF-R2 complex antagonism; HEK293 CRF-R2/CRF-BP, CRF-induced calcium fluorescence; inhibition, % at 11.8 µM; 0.59% of 350,000 active;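 active means inhibition of the ligand-induced calcium signal above about 50% at the single tested concentration, limit read from the data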
Rpn11 inh conf: confirmation of human proteasome Rpn11 inhibitors; shares compounds with Rpn11 inh; purified human 26S proteasome, Ub4-pepOG fluorescence polarization; proteasome pretreated with epoxomicin; inhibition, % at 20 µM; 29% of 1,900 active
MMP-2 inh: blocks human MMP-2, flagging nonselective RPN11 hits; 4% of 1,900 active; shares compounds with Rpn11 inh; inhibition, % at 20 µM; recombinant MMP-2, FRET peptide cleavage fluorescence;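 further: human MMP-2 activated beforehand with APMA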
Thrombin inh: counter-screen for RPN11 inhibitors: inhibition of bovine thrombin; shares compounds with Rpn11 inh; bovine thrombin cleavage of Ub4-pepOG, fluorescence polarization; inhibition, % at 20 µM; 13% of 1,900 active; AID 602333;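 active means mean inhibition at least 40% at 20 µM, or signal 3 deviations below plate average, so some actives read negative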
Hits are given with their value; i = inactive; nt = no result shown; + = active, no number. Unless noted, no stated cut-off is given here; in the data, active means inhibition above about 40%; inactive means the rest.

SMILES | CSN deneddyl inh | HNF4A DNA FP | Rpn11 inh | CRFBP-R2 agonist | TPT1 inhibitor | CRFBP-R2 block | Rpn11 inh conf | MMP-2 inh | Thrombin inh
O=C(Cn1c(CO)nc2ccccc21)NCc1ccc2c(c1)OCO2 | i | i | i | i | i | i | nt | nt | nt
COc1ccc(/C=N/N2C(=O)CSC2=S)cc1 | i | i | i | i | i | i | nt | nt | nt
O=C(NCCCN1CCOCC1)c1cccc(NC(=O)c2ccccc2)c1 | i | i | + | i | i | i | i | i | i
CCn1nnnc1NCc1ccc(N2CCCC2)cc1 | i | i | + | i | i | i | i | i | i
CCN(CC)S(=O)(=O)c1cccc(NC(=O)COc2ccc(F)cc2Br)c1 | i | i | + | i | i | i | i | i | i
CCn1cc(C(=O)O)c(=O)c2cc(F)c(N/N=C/c3ccccc3[N+](=O)[O-])cc21 | i | i | + | i | i | i | i | i | i
CN(C)C(CNC(=O)CCc1nc2ccccc2s1)c1ccccc1 (stereo unspecified) | i | i | i | i | i | i | nt | nt | nt
C1=C(c2ccccc2)Nc2ncnn2C1c1ccccc1 (stereo unspecified) | i | i | i | i | i | i | nt | nt | nt
COc1ccc(/C=C2/SC(=S)N(CC(=O)O)C2=O)cc1OCc1ccc(Cl)cc1 | i | i | i | i | i | i | nt | nt | nt
COc1cccc(CN2CCNC(=O)C2CC(=O)N2CCOc3ccccc3C2)c1OC (stereo unspecified) | i | i | i | i | i | i | nt | nt | nt
CCOc1ccc(CN2CCC(C(=O)Nc3cccc(-c4ccn[nH]4)c3)CC2)cc1Cl | i | i | i | i | i | i | nt | nt | nt
Cc1cc(-c2ccc(S(=O)(=O)N(C)c3ccc(C)c(C)c3)s2)on1 | i | i | + | i | i | i | 43.1 | i | 40.4
COc1cc(/C=C2/SC(=S)N(CC(=O)O)C2=O)ccc1OC(=O)c1ccco1 | i | i | + | i | i | i | i | i | i
Cc1ccc(C2CC(c3cccs3)=NN2S(=O)(=O)c2ccc(C)cc2)cc1 (stereo unspecified) | i | i | + | i | i | i | 41 | i | i
CCOC(=O)Cn1ncc(-c2ccccc2)c1N | i | i | + | i | i | i | i | i | i
CCN(CC)S(=O)(=O)c1ccc(C(C)NC(=O)Cc2c[nH]c3ccccc23)cc1 (stereo unspecified) | i | i | i | i | i | i | nt | nt | nt
COc1ccc(OCC(=O)Nc2cc(S(=O)(=O)N3CCCC3)ccc2OCC(F)(F)F)cc1 | i | i | i | i | nt | i | nt | nt | nt
COc1ccc(/C=C2/SC(=S)N(CCCC(=O)Nc3ccc(O)cc3)C2=O)cc1OC | i | i | + | i | i | i | 60.7 | i | 42.3
COc1ccc(C2/C(=C(/O)c3ccc(Br)cc3)C(=O)C(=O)N2C)cc1OC (stereo unspecified) | i | i | i | i | i | i | nt | nt | nt
COc1ccc(/C=C2\CCC(C3CCCC3)C2=O)c(OC)c1 (stereo unspecified) | i | i | i | i | i | i | nt | nt | nt
Cc1cccc(NC(=O)/C(=C\c2ccco2)NC(=O)c2cccs2)c1 | i | i | + | i | i | i | i | i | i
Cc1nnc(SCc2nc3sc4c(c3c(=O)[nH]2)CCCC4)[nH]c1=O | i | i | + | i | i | i | i | i | 83.9
COc1ccc(OCC(=O)NNC(=O)C(=O)N2CCCC2)cc1 | i | i | i | i | i | i | nt | nt | nt
O=C(/C=C/c1ccco1)Nc1ccc(-c2nc3ccccc3[nH]2)cc1 | i | 65.6 | + | i | i | i | i | i | i
CC(=O)Nc1ccc(NC(=O)C(C)Oc2ccc(Cl)cc2Cl)cc1 (stereo unspecified) | i | i | i | i | i | i | nt | nt | nt
Cc1ccc(NC(=O)CSC2=C(C#N)C(c3ccco3)C3=C(CC(C)(C)CC3=O)N2)cc1 (stereo unspecified) | i | i | i | i | i | i | nt | nt | nt

Screening data from PubChem BioAssay.
